# Sampled rows, rich in hits. Any-hit rate of the full collection: about 1.8%.
# Jurkat NFkB inh – inhibitors of the PMA/ionomycin-induced NF-kB reporter in Jurkat cells; AID 435003; hit rate 0.53% among 330,000; inhibition, % at 4 µM; PMA/ionomycin-induced NF-kB luciferase reporter, luminescence; in the data active means inhibition above about 50%
# CRFR2-BP antag – antagonists of CRF-binding protein/CRF-R2 receptor complex | inhibition, % at 11.8 µM | AID 588475 | hit rate 0.59% among 350,000 | HEK293 CRF-R2/CRF-BP, CRF-induced calcium fluorescence;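 active means inhibition of the ligand-induced calcium signal above about 50% at the single tested concentration, limit read from the data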
# XBP1 UPR activ – activators of adaptive arm of unfolded protein response (XBP1). AID 463104. CHO-XBP1 luciferase reporter, IRE1-XBP1 UPR activation, luminescence; percent of tunicamycin response, DMSO as zero. hit rate 0.33% among 330,000. activation, % at 20 µM;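 active means versus positive control, 20 µM dose yields 30% or more activation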
#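 assay system = CHO-XBP1 luciferase reporter cells | amount = 1000 cells/well | buffer or medium = F12 plus 10% FBS | compound dosing = single point, 20 µM final compound, 1% DMSO | incubation = 16-18 h cell attachment at 37 °C, then 6 h compound exposure | detection = Steady-Glo luminescence read | controls = tunicamycin 10 µg/mL and vehicle-only wells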
# 697 NFkB inh – inhibitors of the PMA/ionomycin-induced NF-kB reporter in 697 B cells; inhibition, % at 4 µM; 697 B-cell NF-kB luciferase reporter, 16 h; hit rate 0.33% among 330,000; AID 435022; in the data active means inhibition above about 35%
# CHOP UPR activ – activators of apoptotic arm of unfolded protein response (CHOP); CHO-CHOP luciferase reporter, UPR activation, luminescence; percent of tunicamycin response over DMSO baseline; activation, % at 10 µM; hit rate 0.34% among 330,000; AID 449763;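 active means at 10 µM dose, activation of 40% or more, normalized to positive control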
#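 Material: CHO-CHOP cells, stable luciferase reporter of PERK-eIF2a-CHOP signalling; quantity: 500 reporter cells seeded per well; buffer or medium: F12 medium containing 10% fetal bovine serum; compound: one dose, 10 µM in 0.5% DMSO; incubation: 6 h compound treatment, 37 °C; measured by: Steady-Glo luciferase luminescence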
# UPR XBP1 confirm – confirmation of adaptive unfolded protein response (XBP1) activators; shares compounds with XBP1 UPR activ; CHO-XBP1 IRE1-XBP1 luciferase reporter, luminescence; activation, % at 20 µM; hit rate 63% among 1,000;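 active means reporter signal at least 30% of the positive control's activation in two or more of four replicate wells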
# Numbers stand for hits; . = inactive; / = not tested or not shown.
SMILES,Jurkat NFkB inh,CRFR2-BP antag,XBP1 UPR activ,697 NFkB inh,CHOP UPR activ,UPR XBP1 confirm
O=C(CCCN1C(=O)/C(=C/c2ccccc2Cl)SC1=S)N1CCCC1,.,.,.,.,.,/
Brc1ccc(C2=Nn3c(nnc3-c3n[nH]c4c3CCC4)SC2)cc1,.,.,36.8,.,.,49.4
Cn1cc(/C=C(\C#N)C(=O)Nc2cccc([N+](=O)[O-])c2)c2ccccc21,.,.,78.7,.,.,72.9
N=c1c(S(=O)(=O)c2ccccc2)cc2c(=O)n3ccccc3nc2n1C1CCCC1,.,.,30.2,.,.,.
Cc1ccc(Cn2c(=N)n(CC(=O)c3ccc([N+](=O)[O-])cc3)c3ccccc32)cc1,.,.,67.4,.,.,.
Cc1onc(-c2ccccc2Cl)c1C(=O)N1CCN(C=O)CC1,.,.,.,.,.,/
CCOc1cc(N2CCOCC2)c(OCC)cc1NC(=O)c1ccccc1N1CCCC1=O,/,.,/,/,/,/
c1ccc(Nc2ncnc3sccc23)cc1,.,.,.,.,.,/
COc1cc(OC)c2c(-c3cccc(-c4ccc(CO)cc4)c3)cc(=O)oc2c1,/,.,34.1,.,.,29.7
O=C(Nc1ccc(O)c(-c2nc3ccccc3s2)c1)c1cc(=O)c2ccccc2o1,.,.,41.6,.,.,93.5
Cc1cc(-n2c(SCC(=O)Nc3ccc(F)c(F)c3)nc3n[nH]c(C)c3c2=N)ccc1Cl,.,.,34.5,.,.,60.2
Cc1noc(C)c1NC(=O)Nc1cccc2c1O[C@@H](CN(C)C(=O)Nc1ccc3c(c1)OCO3)[C@@H](C)CN([C@H](C)CO)C2=O,.,.,.,.,.,/
COc1ccc(C(CNC(=O)c2cccc(NS(=O)(=O)c3ccc(Br)cc3)c2)N(C)C)cc1 (centres undefined),.,.,.,.,.,/
CC(=O)NC12CC3CC(C1)CC(C(=O)Oc1ccc(N(C)S(=O)(=O)c4cc(C)ccc4C)cc1)(C3)C2,.,.,.,.,.,/
Cc1ccc(SC(=O)COc2ccccc2C)cc1,.,.,49.3,.,.,.
Cc1c(-c2ccc(/C=N/NC(=O)C(=O)Nc3ccccc3F)o2)cccc1[N+](=O)[O-],.,.,73.0,.,.,.
CCN(CC)C(=O)Cn1cc(S(=O)(=O)CC(=O)Nc2cc(OC)ccc2OC)c2ccccc21,.,.,.,.,.,/
NC(=O)C1CCN(C(=O)c2ccc3nc(-c4ccccc4)c(-c4ccccc4)nc3c2)CC1,.,.,.,.,.,/
O=[N+]([O-])c1cc(-c2ccc(/C=N/c3nc4ccccn4c3-c3ccco3)o2)ccc1Cl,.,.,100.9,.,.,98.2
Cc1cc(-n2c(SCC(=O)Nc3ccc(Br)cc3)nc3n[nH]c(C)c3c2=N)ccc1Cl,.,.,36.3,.,.,.
COc1ccc(C(=O)Nc2oc(-c3ccccc3)c(-c3ccccc3)c2C#N)cc1,.,.,.,.,.,/
c1ccc(-c2noc(-c3ccncc3)n2)nc1,.,.,.,.,.,/
COc1ccc(-n2ncc(S(=O)(=O)c3ccccc3)c2-c2ccc(Cl)cc2)cc1,.,.,.,.,.,/
Cc1nc(Nc2nc(-c3ccccc3)cc(=O)[nH]2)nc2ccccc12,.,.,84.1,.,.,131.7
Cc1nnc(N2CCCC(C(=O)Nc3cc(F)ccc3F)C2)c2nn(-c3ccccc3)c(C)c12 (centres undefined),.,.,41.4,.,.,.
SMILES,Jurkat NFkB inh,CRFR2-BP antag,XBP1 UPR activ,697 NFkB inh,CHOP UPR activ,UPR XBP1 confirm
COc1cc(OC)cc(-c2c(-c3cccs3)c3cc(-c4ccc(C(N)=O)cc4)ccc3n2C)c1,.,.,.,.,.,/
c1ccc(-c2ccc(C3=Nn4c(nnc4-c4cc(-c5ccccc5)n[nH]4)SC3)cc2)cc1,.,.,64.1,.,.,.
CC(=O)NC(c1ccco1)c1ccc2cccnc2c1O (centres undefined),.,.,32.0,.,.,.
CC(=O)N1N=C(c2ccco2)CC1c1ccc(Cl)o1 (centres undefined),.,.,.,.,.,/
CCOc1ccc(C(=O)Nc2ccc(NC(=O)c3ccco3)c(Cl)c2)cc1Cl,.,.,48.2,.,.,119.9
CC1CCC(NC(=O)c2ccc(NC3=NC4CS(=O)(=O)CC4S3)cc2)CC1 (centres undefined),.,.,.,.,.,/

# Screening data from PubChem BioAssay.
